# Compounds with a hit are over-represented: about 1.5% of the library has one in this group of screens.
# STAT1 blocker: inhibitors of IFN-gamma induced STAT1 signaling; inhibition, % at 5.5 µM; NIH 3T3 STAT1-luciferase reporter, luminescence; hit rate 0.35% among 200,000;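 active = inhibition above a set limit, the mean inhibition across all tested compounds plus 3 SD, cut at about 34% in these data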;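 note: 0% = IFN-gamma with DMSO and 100% = IFN-gamma with 300 µM nifuroxazide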
# STAT3 blocker: inhibitors of IL-6 induced STAT3 signaling; U3A cells, IL-6 STAT3-luciferase reporter, luminescence; host cell line lacks STAT1; inhibition, % at 5.5 µM; hit rate 0.89% among 190,000; AID 862;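 active = inhibition above the mean inhibition across all screened compounds plus 3 SD, cut at about 44% in these data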;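 note: 0% = DMSO only wells and 100% = 100 µM nifuroxazide control wells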
# Platelet DG rel: modulates dense granule release in human platelets. hit rate 0.22% among 300,000. inhibition, %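 (compounds screened at 7.5 µM in platelet-rich plasma)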. human platelet-rich plasma, SFLLRN dense granule ATP release, luminescence;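 active = mean replicate score, as percent of positive control, at or above 50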
# Lipid droplet: hepatic lipid droplet formation modulation; AML12 mouse hepatocytes, oleate lipid droplets, BODIPY imaging; inhibition, % at 6.5 µM; hit rate 0.4% among 240,000; AID 1656;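 active = lipid droplet intensity inhibited by at least 50%, with more than 500 cells counted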
#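 material = mouse AML12 hepatocyte cell line, fixed after treatment | also added = 100 µM oleic acid challenge | doses = compound at 6.5 µM only | schedule = overnight exposure | technique = Image-based BODIPY and DAPI two-channel analysis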
# H9c2 TAG inh: triacylglycerol accumulation inhibition. H9c2 cells, Nile Red lipid (TAG) fluorescence; cells loaded with 200 µM oleic acid. inhibition, % at 12.5 µM. hit rate 0.66% among 230,000;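 active = pattern-corrected inhibition of lipid staining of at least 50% with the nuclear-stain viability signal not falling by more than 50%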;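 note: 0% = DMSO wells and 100% = triacsin C control wells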
# PPC-1+TRAIL kill: kills PPC-1 cancer cells in the presence of TRAIL; PPC-1 cells + TRAIL, ATPLite viability luminescence; cell killing (% activity), % at 4 µM or 5 µM; hit rate 0.41% among 220,000;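 active = cell killing above 50% in the first pass at 4 µM, then a duplicate retest at 5 µM averaging 50% or more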;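 note: plate controls were cells with TRAIL plus DMSO for no effect and medium-only wells lacking cells for full effect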
# Hep lipid conf: confirmation of inhibitors of hepatic lipid droplet formation; shares compounds with Lipid droplet; AML12 mouse hepatocytes, BODIPY lipid droplet imaging; droplets induced with 100 µM oleic acid; inhibition, % at 5.2 µM; hit rate 65% among 870; AID 463183;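 active = inhibition of lipid droplet metric at least 50%, with more than 300 cells in each of four replicates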;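 note: plate controls were DMSO with oleic acid for no effect and 5 µM Triacsin-C for full effect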
# AML12 cytotox: counter-screen for cytotoxicity in AML12 mouse hepatocytes. shares compounds with Lipid droplet. DAPI nuclear morphology cytotoxicity imaging; hits give high values; cells fed 100 µM oleate overnight. z-score at 5 µM. hit rate 3% among 870. AID 463200; in the data active = z-score above about 6.3;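 note: compound exposure lasted overnight at 37 °C before fixation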
# AML12 tox conf: AML12 hepatocyte cytotoxicity, confirmed. cytotoxicity, % at 50 µM. 530 tested, under 10 active. shares compounds with Lipid droplet. AML12 mouse hepatocyte viability, ATP luminescence; cells loaded with 100 µM oleic acid. AID 463219;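 active = cytotoxicity above 50% in each of four replicates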;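 note: compound exposure lasted overnight at 37 °C before the ATP read; 0% = DMSO-treated cells and 100% = wells with no cells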
# * hit, by the source's call; · = no result shown.
SMILES,STAT1 blocker,STAT3 blocker,Platelet DG rel,Lipid droplet,H9c2 TAG inh,PPC-1+TRAIL kill,Hep lipid conf,AML12 cytotox,others
O=C(Nc1cccc(S(=O)(=O)N2CCOCC2)c1)c1ccc(Cl)c([N+](=O)[O-])c1,-8.4,2.3,-6.3,60.7*,8.2,15.8,26.9,0.797,
CCC1(CC)SC(N)=NC1=O,·,·,·,·,12.5,·,·,·,
Cc1ccccc1Cn1nc(C)c(NC(=O)C2c3ccccc3Oc3ccccc32)c1C,-7.8,-3.7,-0.4,80.9*,·,21.6,100.5*,-0.316,AML12 tox conf=-3.8
COc1ccc(S(=O)(=O)NCc2ccccn2)cc1C,·,·,·,·,-11.2,·,·,·,
Nc1ccc(C=C2C=Cc3ccccc32)cc1,·,·,·,·,11.8,·,·,·,
C[C@@H]1CN([C@@H](C)CO)C(=O)CCCn2nncc2CO[C@H]1CN(C)C(=O)Nc1ccc(-c2cccs2)cc1,·,·,·,·,8.0,·,·,·,
COc1ccc(OC)c(C2=Nn3c(nnc3-c3cc(OC)c(OC)c(OC)c3)SC2)c1,10.8,13.8,7.1,·,·,1.4,·,·,
CC(NC(=O)[C@@H](C)NC(=O)[C@@H]1Cc2ccccc2CN1C(=O)OC(C)(C)C)c1ccccc1 (stereo partly specified),·,·,-7.6,68.5*,·,·,76.1*,-0.241,AML12 tox conf=12.9
O=C(NCc1cccnc1)c1cc(C(=O)NCc2cccnc2)cc([N+](=O)[O-])c1,·,·,·,·,1.1,·,·,·,
O=C(/C=C/c1ccccc1)C1C(=O)c2ccccc2C1=O,-12.0,-7.7,-3.6,3.4,·,37.1,·,·,
CCOC(=O)c1ccc(NC(=O)COc2ccc(S(=O)(=O)NC(C)(C)C)cc2)cc1,0.3,11.9,3.0,95.9*,21.0,32.0,107.5*,-0.0232,AML12 tox conf=3.4
COc1ccc(NC(=O)CSc2nc3ccc(Nc4nc(N5CCOCC5)nc(N5CCOCC5)n4)cc3s2)cc1,·,·,12.2,11.6,·,·,·,·,
COc1cc2ncnc(NCc3ccc(Cl)cc3)c2cc1OC,12.2,-2.5,-15.2,50.9*,-2.0,1.2,70.2*,13.3*,
CCN(CC)CCCNc1nc2cc(OC)c(OC)cc2c2nc(-c3cccnc3)nn12,-6.4,-31.8,0.5,3.3,9.6,-4.3,·,·,
O=C(Nc1ccc(Br)cc1)c1cccc(OC(=S)N2CCOCC2)c1,·,·,-0.9,54.1*,·,·,89.0*,0.815,AML12 tox conf=20.2
O=C(CC1C[C@H](C(=O)N2CCCCC2)[C@@]2(CCc3ccccc3)c3[nH]c4ccccc4c3CCN2C1=O)NCCc1ccccn1 (stereo partly specified),·,·,·,·,19.5,·,·,·,
Oc1ccc(/C=N/Nc2nc(-c3cccnc3)nc3ccccc23)c(O)c1,·,·,12.4,-3.2,29.8,15.5,·,·,
N/C(=N\OC(=O)c1ccc2c(c1)OCO2)c1cccc(Br)c1,-70.8,-1.0,2.9,-5.1,-1.0,7.4,·,·,
CN(CC(=O)Nc1ccc(OC(F)(F)F)cc1)C(=O)c1ccccc1SCC(=O)N1CCCC1,·,·,·,·,-2.2,·,·,·,
O=C(c1cccs1)N1CCN(Cc2nc(-c3ccccc3)no2)CC1,·,·,·,·,-1.8,·,·,·,
Cc1nn(-c2ccc(Cl)cc2)c(=O)c2ccccc12,-32.7,-30.9,-4.3,-14.9,-0.9,-13.9,·,·,
COc1ccc(CCNC(=O)C2CC3Cn4c(nc5cc6ccccc6cc54)C3N2C)cc1 (stereo unspecified),·,·,2.9,51.3*,4.7,14.9,7.9,0.472,
O=C1CSCc2nc3ccccc3n21,·,·,·,·,-17.1,·,·,·,
CCCc1cc(N2CCOCC2)n2nc(C)c(-c3ccccc3)c2n1,·,·,3.1,63.7*,·,·,96.1*,0.76,AML12 tox conf=-1.7
CCN(CCn1cccn1)C(=O)c1cc(COc2ccc(F)cc2Cl)on1,-3.5,4.8,-2.3,55.2*,5.6,7.8,-24.5,-0.412,
SMILES,STAT1 blocker,STAT3 blocker,Platelet DG rel,Lipid droplet,H9c2 TAG inh,PPC-1+TRAIL kill,Hep lipid conf,AML12 cytotox,others
CC(C)COc1cccc(-c2cc(C(=O)Nc3ccon3)c3ccccc3n2)c1,·,·,0.2,50.4*,·,·,80.5*,0.0251,AML12 tox conf=-9.8
CCC(NCc1cccnc1)c1ccc(OC)c(OC)c1 (stereo unspecified),·,·,·,·,0.2,·,·,·,
Cc1ccc(C(=O)Nc2sc3c(c2C#N)CCCCC3)cc1C,-37.1,-21.1,8.2,-20.3,10.1,13.0,·,·,
CCCOc1ccc(-c2csc(NC(=O)CN3C(=O)CCC3=O)n2)cc1,1.0,14.9,6.4,94.9*,34.7,10.3,109.0*,-0.434,
COc1ccc(S(=O)(=O)N(CC(=O)N2CCCCCC2)c2ccccc2OC)cc1,·,·,-0.1,58.0*,·,·,-11.8,-1.35,
CCOc1ccc(NC(=O)CN(C)c2ccc(S(=O)(=O)N(C(C)C)C(C)C)cn2)cc1OCC,-7.7,2.1,-9.9,52.4*,40.2,27.5,83.7*,0.0162,AML12 tox conf=38.0
Cc1ccc(S(=O)(=O)N(C)C)cc1NC(=S)Nc1ccc2cn[nH]c2c1,-0.5,11.6,7.6,55.8*,3.3,0.7,24.8,-0.934,
COc1cc2ncnc(NCc3ccccc3Cl)c2cc1OC,9.1,10.9,-4.1,52.3*,1.8,22.8,64.7*,17*,
Cc1cccc(Oc2nc3ccccn3c(=O)c2/C=C(\C#N)C(=O)NC2CCS(=O)(=O)C2)c1 (stereo unspecified),3.3,5.3,1.2,11.8,8.1,7.4,·,·,
O=[N+]([O-])c1cccc(SSc2cccc([N+](=O)[O-])c2)c1,·,·,·,·,-8.8,·,·,·,
O=C(Cc1ccccc1F)Nc1nc(-c2cccs2)cs1,-21.8,-11.3,-7.2,46.1,42.8,17.2,·,·,
Cc1ccc(N2CCC3CC2c2cc(-c4ccc(C(F)(F)F)cc4)ccc23)cc1 (stereo unspecified),·,·,·,·,21.6,·,·,·,
CCOC(=O)c1[nH]c2ccc(OCC)cc2c1NC(=O)CN1CCC2(CC1)OCCO2,-8.3,10.4,2.8,-3.6,·,7.9,·,·,
COc1ccc(N=C/C=C2/C=C(c3ccccc3)OC(C)(C)O2)cc1,18.7,1.0,1.9,61.2*,·,12.6,-8.2,-0.0539,
CCOc1ccccc1Nc1nnc(SC(C)C(=O)Nc2nc(-c3ccccc3)cs2)s1 (stereo unspecified),2.3,-16.5,-8.0,74.8*,·,13.7,105.4*,-0.199,AML12 tox conf=6.9
COc1ccc(NC(=O)Cc2c(C)n(C(=O)c3ccc(Cl)cc3)c3ccc(OC)cc23)cc1,-6.6,-16.0,3.5,82.7*,36.3,3.8,98.3*,0.433,
Cc1cccc(N(Cc2cc(=O)[nH]c3ccccc23)C(=O)CCl)c1,·,·,5.6,54.6*,·,·,80.3*,0.318,
CCOC(=O)c1cnn(-c2ccccc2)c1N,1.0,5.3,10.0,19.5,·,8.9,·,·,
COc1ccc(Cl)cc1NC(=O)CCNC(=O)OCc1ccccc1,-5.3,13.1,4.4,62.6*,·,19.1,100.3*,0.0639,AML12 tox conf=1.9

# High-throughput results (PubChem BioAssay)
